Measurements published in publication PMC6459016 (Journal of computer-aided molecular design, 2019).
Read-outs that look alike come from different tables or passages of the source.

What was measured:
[1] = Kinetic aqueous solubility; assay type: physicochemical; details: kinetic aqueous solubility in PBS 7.4 buffer from a 10 mM DMSO stock
[2] = Stirring double-sink PAMPA permeability; assay type: in vitro ADME; details: in-house at NCATS
Outline: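 Effective permeability was measured by passive diffusion in a stirring double-sink PAMPA. Sample preparation, analysis and data processing were fully automated.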

[3] = biological target: T1, recombinant human GALK1 (Homo sapiens, UniProt P51570); experiment: GALK1 inhibition assay; assay type: biochemical; details: for IC50: luminescence GALK1-ATP-depletion assay, ATP 35 μM, galactose 100 μM; for MR (maximal % inhibition): maximal % inhibition at 57 μM compound
Outline: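 Recombinant human GALK1 was run in 1536-well format against test compound at 6 doses (3 nM – 57 μM). Reactions were started with ATP (35 μM) and galactose (100 μM), both near their K_M under these conditions. Remaining ATP was read by Kinase-Glo luminescence. Normalized concentration-response data were fitted to a four-parameter logistic to give IC50 and efficacy (maximal response).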

[4] = Rat liver microsome stability; assay type: in vitro ADME; details: 37 °C, NADPH
[5] = biological target: T1, recombinant human GALK1; details: cited from earlier work

T1 sequence (P51570 whole entry): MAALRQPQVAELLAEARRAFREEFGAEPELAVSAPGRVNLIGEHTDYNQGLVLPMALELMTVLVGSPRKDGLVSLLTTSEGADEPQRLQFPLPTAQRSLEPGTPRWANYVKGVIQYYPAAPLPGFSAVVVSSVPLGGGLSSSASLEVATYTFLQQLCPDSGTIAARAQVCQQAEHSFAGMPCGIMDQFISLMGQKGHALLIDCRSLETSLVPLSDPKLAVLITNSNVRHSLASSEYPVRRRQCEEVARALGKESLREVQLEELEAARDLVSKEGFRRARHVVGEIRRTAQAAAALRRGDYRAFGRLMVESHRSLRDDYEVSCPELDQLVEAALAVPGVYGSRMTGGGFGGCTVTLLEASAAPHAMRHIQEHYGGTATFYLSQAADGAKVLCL

SMILES | Solubility [1] [Ug/ml] | Permeability [2] [×10⁻⁶ cm/s] | IC50 [3] [µM] | MR (maximal % inhibition) [3] [%] | Microsomal T1/2 [4] [m] | IC50 ([5]; GALK1) [µM] | Mode of inhibition ([5]; with respect to ATP and galactose substrate)
Cc1ccc(S(=O)(=O)Nc2cc(C(F)(F)F)ccc2C(=O)Nc2nc(-c3ccccc3)cs2)cc1 [C3] | < 1.0 | 82.2 | 15.9 | 92.9 | 15.0 | – | –
Cc1ccc(S(=O)(=O)Nc2cc(Cl)c(Cl)cc2C(=O)Nc2nc(-c3ccccc3)cs2)cc1 [C4] | <1.0 | < 5.0 | 22.2 | 89.3 | 13.0 | – | –
COc1ccc(-c2csc(NC(=O)c3ccccc3NS(=O)(=O)c3ccc(C)cc3)n2)cc1 [C5] | < 1.0 | 30.1 | 11.1 | 75.9 | 6.3 | – | –
Cc1ccc(-c2csc(NC(=O)c3ccccc3NS(=O)(=O)c3ccc(C)cc3)n2)cc1 [C6] | < 1.0 | 35.6 | 14 | 81.0 | 2.6 | – | –
O=C(Nc1nc(-c2ccccc2)cs1)c1ccncc1NS(=O)(=O)c1ccc(N2CCCC2=O)cc1 [C10] | 57.0 | 313.5 | 44.5 | 62.5 | 1.6 | – | –
O=C1CCCC2=C1C(c1[nH]ncc1Cl)N=C(Nc1nc3ccccc3o1)N2 (stereo not shown) [NCGC00238624] | – | – | – | – | – | 4.7 | competitive with respect to ATP and uncompetitive to galactose substrate

Continued, in another order:

Solubility [1] [Ug/ml] | Permeability [2] [×10⁻⁶ cm/s] | IC50 [3] [µM] | MR (maximal % inhibition) [3] [%] | Microsomal T1/2 [4] [m] | SMILES | IC50 ([5]; GALK1) [µM] | Mode of inhibition ([5]; with respect to ATP and galactose substrate)
9.4 | 724.3 | 14 | 83.5 | 17.0 | Cc1ccc(S(=O)(=O)Nc2cnccc2C(=O)Nc2nc(-c3ccccc3)cs2)cc1 [C2] | – | –
50.0 | 1064.7 | 11.1 | 90.3 | – | Cc1ccccc1S(=O)(=O)Nc1cnccc1C(=O)Nc1nc(-c2ccccc2)cs1 [C7] | – | –
54.1 | 674.5 | 15.7 | 84.5 | 1.6 | COc1ccc(S(=O)(=O)Nc2cnccc2C(=O)Nc2nc(-c3ccccc3)cs2)cc1 [C8] | – | –
< 1.0 | < 1.0 | 17.7 | 88.5 | 2.0 | O=C(Nc1nc(-c2ccccc2)cs1)c1ccncc1NS(=O)(=O)c1ccc(-c2ccccc2)cc1 [C9] | – | –
